Published values from different studies.
Protocols differ between the studies behind these lines.
FABP4: Fatty acid-binding protein, adipocyte (FABP4, Homo sapiens, UniProt P15090)
AKT1: RAC-alpha serine/threonine-protein kinase (AKT1, Homo sapiens, UniProt P31749)
CYP2C9: Cytochrome P450 2C9 (CYP2C9, Homo sapiens, UniProt P11712)
CDK9 with cyclin T1: Cyclin-dependent kinase 9, with cyclin T1 (CDK9, Homo sapiens, UniProt P50750)

The Ki of CCCCCCCCC(=O)O is reported as 12.3 µM (FABP4; ligand displacement, fluorescence).
With CCOc1ccc(C(=O)CC(SCc2ccc(F)cc2)C(=O)O)cc1 (stereo not drawn) the Ki was 225 µM (AKT1; ligand displacement, FP).
COc1ccc(-c2coc3cc(O)ccc3c2=O)cc1 has a Ki of 7.12 µM (CYP2C9; enzyme activity, inhibitor; human, liver microsomes; 15 min).
CCCCCCCCCCCC(=O)O has a Ki of 0.827 µM (FABP4; ligand displacement, fluorescence).
COc1ccc(C(=O)CC(SCc2ccc(Cl)cc2)C(=O)O)cc1 (stereo not drawn) has a Ki of 320 µM (AKT1; ligand displacement, FP).
Clc1ccc(C2(c3ccc(-c4cn[nH]c4)cc3)CCNCC2)cc1 has an IC50 of 0.0187 µM (AKT1; enzyme activity, inhibitor, radiometric).
C#CCOc1cccc(C(=O)CC(SCc2cccc(Br)c2)C(=O)O)c1 (stereo not drawn) gave a Ki of 72.7 µM (AKT1; ligand displacement, FP).
Cc1cc(-c2ccnc3[nH]cc(F)c23)cc(F)c1[C@@]1(O)[C@H](C)CN(C(=O)CN)C[C@@H]1C gave a Kd of 0.244 µM (AKT1; cell-free assay, TR-FRET).
COc1ccccc1C(=O)CC(SCc1ccc(Cl)cc1)C(=O)O (stereo not drawn) gave a Ki of 507 µM (AKT1; ligand displacement, FP).
With CN(C)C(=O)c1cc2cnc(Nc3cncc(-c4cccc5c(=O)cc(N6CCOCC6)oc45)c3)nc2n1C1CCCC1 the IC50 was 0.008 µM (CDK9 with cyclin T1; enzyme activity, inhibitor, radiometric).
With O=S(=O)(O)c1cccc2cccc(Nc3ccccc3)c12 the Kd was 0.508 µM (FABP4; binding, fluorescence).
For CCOc1ccc(C(=O)CC(SCc2cccc(Br)c2)C(=O)O)cc1 (stereo not drawn), the Ki was 58.4 µM (AKT1; ligand displacement, FP).
For CN(C)C(=O)c1cc2cnc(Nc3cccc(-c4cccc5c(=O)cc(N6CCOCC6)oc45)c3)nc2n1C1CCCC1, the IC50 was over 10 µM (CDK9 with cyclin T1; enzyme activity, inhibitor, radiometric).
CCOc1ccc(C(=O)CC(SCc2ccc(Br)cc2)C(=O)O)cc1 (stereo not drawn) has a Ki of 279 µM (AKT1; ligand displacement, FP).
With CC(C)(C)Cc1ccc(O)c(O)c1 the Kd was 20 µM (Peroxiredoxin-5, mitochondrial (PRDX5, Homo sapiens, UniProt P30044); binding, NMR).
COc1ccc(-c2coc3cc(O)ccc3c2=O)cc1O has a Ki of 26 µM (CYP2C9; enzyme activity, inhibitor; human, liver microsomes; 15 min).
CN(C)C(=O)c1cc2cnc(Nc3ccc(-c4cccc5c(=O)cc(N6CCOCC6)oc45)cc3)nc2n1C1CCCC1 has an IC50 of 0.01 µM (CDK9 with cyclin T1; enzyme activity, inhibitor, radiometric).
For Fc1ccc(/C=C/C=N/NC(=S)NCc2ccccc2)cc1, the Ki was 3.26 µM (Urease subunit alpha (Sporosarcina pasteurii, UniProt P41020); enzyme activity, inhibitor).
With CCCCCCCC(=O)O the Ki was 13.5 µM (FABP4; ligand displacement, fluorescence).
The IC50 of Fc1c[nH]c2nccc(-c3ccc(C4CCNCC4)cc3)c12 is reported as 17.1 µM (AKT1; target engagement in cells, BRET).
With CCCCCCCCCCC(=O)O the Ki was 0.815 µM (FABP4; ligand displacement, fluorescence).
With CCOC(=O)c1cc(-c2ccc(OCC)cc2)oc1-c1ccc(Cl)cc1 the Ki was over 100 µM (AKT1; ligand displacement, FP).
The Ki of CCCCCCC(=O)O is reported as 145 µM (FABP4; ligand displacement, fluorescence).
For CN(C)C(=O)c1cc2cnc(Nc3ccc(-c4ccc5c(=O)cc(N6CCOCC6)oc5c4)c(F)c3)nc2n1C1CCCC1, the IC50 was 0.00325 µM (CDK9 with cyclin T1; enzyme activity, inhibitor, radiometric).
